Test results: ChEMBL document CHEMBL3593190, “Triterpenoids with Promoting Effects on the Differentiation of PC12 Cells from the Steamed Roots of Panax notoginseng” (J Nat Prod, 2015)

Assays:
[1] = test system: PC-12; assay: Neurotrophic activity in rat PC12 cells assessed as stimulation of NGF-induced neurite outgrowth at 10 uM after 72 hrs by phase-contrast microscopic analysis relative to control; format: functional
Procedure, shortened: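 PC12 cells kept in F12 with 12.5% horse serum and 2.5% FBS at 37 °C, 5% CO2, then seeded at 5 × 10^4 cells/mL on poly-L-lysine. After 24 h, medium switched to 10 μM compound (DMSO, final 0.05%) plus 5 ng/mL NGF; controls: no NGF, 5 ng/mL or 50 ng/mL NGF. After 72 h, phase-contrast scoring: neurite ≥ soma diameter; % neurite-bearing cells, ≥100 cells/view, 5 views/well.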

[2] = test system: HL-60; assay: Cytotoxicity against human HL60 cells; format: functional, cell-based
[3] = Cytotoxicity against human […] cells; format: functional, cell-based
[4] = test system: A549; assay: Cytotoxicity against human A549 cells; format: functional, cell-based
[5] = test system: MCF7; assay: Cytotoxicity against human MCF7 cells; format: functional, cell-based
[6] = test system: SW480; assay: Cytotoxicity against human SW480 cells; format: functional, cell-based
[7] = test system: Human alphaherpesvirus 1; assay: Antiviral activity against HSV1; format: functional, organism-based
[8] = test system: Human alphaherpesvirus 2; assay: Antiviral activity against HSV2; format: functional, organism-based

Structure (SMILES)	Activity [1] [%]	IC50 [2] [µM]	IC50 [3] [µM]	IC50 [4] [µM]	IC50 [5] [µM]	IC50 [6] [µM]	EC50 [7] [µM]	EC50 [8] [µM]
C/C(=C\[C@@H](O)[C@H](O)C(C)(C)O)[C@H]1CC[C@]2(C)[C@@H]1[C@H](O)C[C@@H]1[C@@]3(C)CC[C@H](O)C(C)(C)[C@@H]3[C@@H](O[C@@H]3O[C@H](CO)[C@@H](O)[C@H](O)[C@H]3O)C[C@]12C	9.9	> 10	> 10	> 10	> 10	> 10		
C=C(CCCC(C)(C)O)[C@H]1CC[C@]2(C)[C@@H]1[C@H](O)C[C@@H]1[C@@]3(C)CC[C@H](O)C(C)(C)[C@@H]3[C@@H](O[C@@H]3O[C@H](CO)[C@@H](O)[C@H](O)[C@H]3O)C[C@]12C	8.3	> 10	> 10	> 10	> 10	> 10		
CO[C@@H](/C=C(\C)[C@H]1CC[C@]2(C)[C@@H]1[C@H](O)C[C@@H]1[C@@]3(C)CC[C@H](O)C(C)(C)[C@@H]3[C@@H](O[C@@H]3O[C@H](CO)[C@@H](O)[C@H](O)[C@H]3O)C[C@]12C)[C@@H]1OC1(C)C	11.6	> 10	> 10	> 10	> 10	> 10		
C/C(=C/[C@H](O)[C@@H](O)C(C)(C)O)[C@H]1CC[C@]2(C)[C@@H]1[C@H](O)C[C@@H]1[C@@]3(C)CC[C@H](O)C(C)(C)[C@@H]3[C@@H](O[C@@H]3O[C@H](CO)[C@@H](O)[C@H](O)[C@H]3O)C[C@]12C	11.4	> 10	> 10	> 10	> 10	> 10		
CO[C@@H](/C=C(\C)[C@H]1CC[C@]2(C)[C@@H]1[C@H](O)C[C@@H]1[C@@]3(C)CC[C@H](O[C@@H]4O[C@H](CO)[C@@H](O)[C@H](O)[C@H]4O[C@@H]4O[C@H](CO)[C@@H](O)[C@H](O)[C@H]4O)C(C)(C)[C@@H]3CC[C@]12C)[C@@H]1OC1(C)C	11.4	> 10	> 10	> 10	> 10	> 10		
C/C(=C\C[C@H](O)C(C)(C)O)[C@H]1CC[C@]2(C)[C@@H]1[C@H](O)C[C@@H]1[C@@]3(C)CC[C@H](O)C(C)(C)[C@@H]3[C@@H](O[C@@H]3O[C@H](CO)[C@@H](O)[C@H](O)[C@H]3O)C[C@]12C	9.3	> 10	> 10	> 10	> 10	> 10		
CC(C)(O)[C@H](O)/C=C/[C@](C)(O)[C@H]1CC[C@]2(C)[C@@H]1[C@H](O)C[C@@H]1[C@@]3(C)CC[C@H](O[C@@H]4O[C@H](CO)[C@@H](O)[C@@H](O)[C@H]4O[C@@H]4O[C@H](CO)[C@@H](O)[C@H](O)[C@H]4O)C(C)(C)[C@@H]3CC[C@]12C	10.8	> 10	> 10	> 10	> 10	> 10		
CC(C)=CCC[C@@](C)(O)[C@H]1CC[C@]2(C)[C@@H]1[C@H](O)C[C@@H]1[C@@]3(C)CC[C@H](O)C(C)(C)[C@@H]3[C@@H](O[C@@H]3O[C@H](CO)[C@@H](O)[C@H](O)[C@H]3O)C[C@]12C	8.5	> 10	> 10	> 10	> 10	> 10		
C=C(CCC=C(C)C)[C@H]1CC[C@]2(C)[C@@H]1[C@H](O)C[C@@H]1[C@@]3(C)CC[C@H](O[C@@H]4O[C@H](CO)[C@@H](O)[C@H](O)[C@H]4O)C(C)(C)[C@@H]3CC[C@]12C	8.9	> 10	> 10	> 10	> 10	> 10		
CC(C)=CCC[C@](C)(O)[C@H]1CC[C@]2(C)[C@@H]1[C@H](O)C[C@@H]1[C@@]3(C)CC[C@H](O[C@@H]4O[C@H](CO)[C@@H](O)[C@H](O)[C@H]4O[C@@H]4O[C@H](CO)[C@@H](O)[C@H](O)[C@H]4O[C@@H]4OC[C@@H](O)[C@H](O)[C@H]4O)C(C)(C)[C@@H]3CC[C@]12C							16.5	19.4
CC(C)(O)CCC[C@@](C)(O)[C@H]1CC[C@]2(C)[C@@H]1[C@H](O)C[C@@H]1[C@@]3(C)CC[C@H](O)C(C)(C)[C@@H]3[C@@H](O[C@@H]3O[C@H](CO)[C@@H](O)[C@H](O)[C@H]3O)C[C@]12C	8.6	> 10	> 10	> 10	> 10	> 10		
CC(C)=CCC[C@@](C)(O)[C@H]1CC[C@]2(C)[C@@H]1[C@H](O)C[C@@H]1[C@@]3(C)CC[C@H](O[C@@H]4O[C@H](CO)[C@@H](O)[C@H](O)[C@H]4O[C@@H]4O[C@H](CO)[C@@H](O)[C@H](O)[C@H]4O)C(C)(C)[C@@H]3CC[C@]12C	9.5	> 10	> 10	> 10	> 10	> 10		
CC(C)(O)[C@@H](O)/C=C/[C@](C)(O)[C@H]1CC[C@]2(C)[C@@H]1[C@H](O)C[C@@H]1[C@@]3(C)CC[C@H](O[C@@H]4O[C@H](CO)[C@@H](O)[C@H](O)[C@H]4O[C@@H]4O[C@H](CO)[C@@H](O)[C@H](O)[C@H]4O)C(C)(C)[C@@H]3CC[C@]12C	8.2	> 10	> 10	> 10	> 10	> 10		
CC(=O)OC[C@H]1O[C@@H](O[C@H]2[C@H](O[C@H]3CC[C@]4(C)[C@H]5C[C@@H](O)[C@@H]6[C@@H]([C@@](C)(O)CCC=C(C)C)CC[C@@]6(C)[C@]5(C)CC[C@H]4C3(C)C)O[C@H](CO)[C@@H](O)[C@@H]2O)[C@H](O)[C@@H](O)[C@@H]1O	9.3	> 10	> 10	> 10	> 10	> 10		
C/C(=C/[C@@H](O)[C@H](O)C(C)(C)O)[C@H]1CC[C@]2(C)[C@@H]1[C@H](O)C[C@@H]1[C@@]3(C)CC[C@H](O)C(C)(C)[C@@H]3[C@@H](O[C@@H]3O[C@H](CO)[C@@H](O)[C@H](O)[C@H]3O)C[C@]12C	10.9	> 10	> 10	> 10	> 10	> 10		
CC(=O)OC[C@H]1O[C@@H](O[C@H]2[C@H](O[C@H]3CC[C@]4(C)[C@H]5C[C@@H](O)[C@@H]6[C@@H]([C@](C)(O)CCC=C(C)C)CC[C@@]6(C)[C@]5(C)CC[C@H]4C3(C)C)O[C@H](CO)[C@@H](O)[C@@H]2O)[C@H](O)[C@@H](O)[C@@H]1O	13.4	> 10	> 10	> 10	> 10	> 10		
